The record followed here is ChEMBL document CHEMBL1146062, “Synthesis of 3-benzyl-2-substituted quinoxalines as novel monoamine oxidase A inhibitors” (Bioorg Med Chem Lett, 2006).

Series [1] concerns the target T1, Amine oxidase [flavin-containing] A (Rattus norvegicus, UniProt P21396).
T1 sequence (P21396 whole entry): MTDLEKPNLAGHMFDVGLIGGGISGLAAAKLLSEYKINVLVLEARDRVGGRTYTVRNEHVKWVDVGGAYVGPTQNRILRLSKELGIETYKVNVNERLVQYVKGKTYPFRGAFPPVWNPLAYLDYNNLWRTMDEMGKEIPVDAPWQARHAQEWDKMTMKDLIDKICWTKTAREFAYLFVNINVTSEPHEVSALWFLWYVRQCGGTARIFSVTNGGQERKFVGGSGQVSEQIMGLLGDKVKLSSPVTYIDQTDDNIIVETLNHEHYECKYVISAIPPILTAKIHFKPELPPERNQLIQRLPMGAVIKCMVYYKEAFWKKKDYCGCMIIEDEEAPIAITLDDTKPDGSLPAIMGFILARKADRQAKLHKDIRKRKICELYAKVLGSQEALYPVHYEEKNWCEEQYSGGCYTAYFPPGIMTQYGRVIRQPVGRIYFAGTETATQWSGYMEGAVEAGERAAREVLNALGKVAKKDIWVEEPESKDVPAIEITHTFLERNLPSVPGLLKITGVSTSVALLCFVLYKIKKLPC
Kind of series: Inhibition of rat liver mitochondria MAOA at 100 uM. A digest of the protocol:
(§1)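 MAO-A activity was measured in rat liver mitochondria with serotonin (5HT) as substrate. Test compounds were used at a final concentration of 1 × 10^-4 M, and inhibition was determined.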

For series [2], the target named is T1, Amine oxidase [flavin-containing] A. Kind of series: Inhibition of rat liver mitochondria MAOA. A digest of the protocol: as §1
In series [3] the target is T2, Amine oxidase [flavin-containing] B (Rattus norvegicus, UniProt P19643).
T2 sequence (P19643 whole entry): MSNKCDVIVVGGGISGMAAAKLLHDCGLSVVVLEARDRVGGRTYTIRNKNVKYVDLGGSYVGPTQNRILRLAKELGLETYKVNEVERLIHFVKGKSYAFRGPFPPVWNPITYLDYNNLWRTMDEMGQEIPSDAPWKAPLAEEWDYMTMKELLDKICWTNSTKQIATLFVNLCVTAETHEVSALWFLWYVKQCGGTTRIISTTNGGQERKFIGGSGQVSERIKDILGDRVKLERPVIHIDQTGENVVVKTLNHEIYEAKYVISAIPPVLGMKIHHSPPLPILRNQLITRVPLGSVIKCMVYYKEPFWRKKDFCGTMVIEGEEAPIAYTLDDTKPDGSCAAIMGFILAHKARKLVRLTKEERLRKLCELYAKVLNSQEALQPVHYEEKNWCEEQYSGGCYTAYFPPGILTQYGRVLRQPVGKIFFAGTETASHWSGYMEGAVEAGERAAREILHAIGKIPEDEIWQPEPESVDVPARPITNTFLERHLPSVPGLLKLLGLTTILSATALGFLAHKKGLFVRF
The series can be described thus: Inhibition of rat liver mitochondria MAOB.

For series [4], the system named is Mus musculus. The series can be described thus: Toxicity in mouse upto 250 mg/kg, po. The format is organism-based. The conditions noted are these: in vivo. Further details: dose 250 mg/kg, route oral. A digest of the protocol: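 Acute oral toxicity was assessed in male mice. Tolerability and mortality were recorded at doses up to […].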
Series [5] deals with Mus musculus. The series can be described thus: Toxicity in mouse upto 125 mg/kg administered by parenteral route. The class given is organism-based. Further details: dose 125 mg/kg. The conditions noted are these: in vivo.

A word on the inhibition: it is the percentage by which the read-out fell short of the control. Lower therefore signals little suppression. What is called IC50 is the concentration needed to halve the response being measured. A high value points to lower potency. `NNc1nc2cc(Cl)c(Cl)cc2nc1Cc1ccccc1`: the inhibition at 100 µM in series [1] stood at 42%. Moreover, the IC50 is 0.0076 µM in series [2] and 74 µM in series [3]. Also, the Activity result in the series on Mus musculus [4] and in the series with Mus musculus [5] was “Non-toxic” in each case.

With `c1ccc(Cc2nc3ccccc3nc2NCCN2CCOCC2)cc1`, 100 µM produced 46.1% inhibition in series [1]. Also, the results for the concentration for half-maximal inhibition (IC50) in series [2] and in series [3] were 0.0013 µM and 840 µM, respectively. Besides, the Activity entry in the series with Mus musculus [4] and in the series with Mus musculus [5] was “Non-toxic” in each case.

`CNCCNc1nc2ccccc2nc1Cc1ccccc1`: the inhibition at 100 µM in series [1] turned out to be 40.9%. The IC50 in series [2] is 0.092 µM; in series [3] it was 790 µM. Besides, the Activity result in the series on Mus musculus [4] and in the series on Mus musculus [5] was “Non-toxic” throughout.

In turn, `Clc1cc2nc(Cc3ccccc3)c(NCCN3CCOCC3)nc2cc1Cl` yielded an inhibition at 100 µM in series [1] of 40%. Further, the IC50 in series [2] was 0.073 µM; in series [3], 960 µM. In addition, the Activity result in the series on Mus musculus [4] and with Mus musculus [5] was “Non-toxic” each time.

In series [1], `NNc1nc2ccccc2nc1Cc1ccccc1` gave an inhibition at 100 µM of 54.1%. Also, the IC50 in series [2] is 0.0088 µM; in series [3] it was 840 µM. Also, the Activity entry with Mus musculus [4] and in the series on Mus musculus [5] was “Non-toxic” each time.

In series [1], `OCCNc1nc2ccccc2nc1Cc1ccccc1` gave an inhibition at 100 µM of 46%. In addition, the half-maximal inhibitory concentration (IC50) in series [2] was determined as 0.0037 µM; in series [3], 86 µM. Also, the Activity result with Mus musculus [4] and in the series on Mus musculus [5] was “Non-toxic” in each case.

In series [1], `NNc1nc2ccccc2nc1Cc1ccc(Cl)cc1` displayed an inhibition at 100 µM of 49.5%. The concentration for half-maximal inhibition (IC50) in series [2] came out at 0.0021 µM; in series [3], 570 µM. The Activity entry in the series on Mus musculus [4] and with Mus musculus [5] was “Non-toxic” throughout.

For the molecule `Clc1ccc(Cc2nc3ccccc3nc2NCCN2CCOCC2)cc1`, in series [1], at 100 µM the inhibition was 50.5%. The 50% inhibitory concentration (IC50) in series [2] came out at 0.0017 µM; in series [3], 360 µM. In addition, the Activity entry with Mus musculus [4] and in the series on Mus musculus [5] was “Non-toxic” throughout.
